From PubChem
TDP2 inh: TDP2 (human) inhibition, absorbance primary screen; recombinant TDP2, T5PNP hydrolysis, p-nitrophenol absorbance 415 nm; inhibition, % at 12.8 µM; actives 0.34% (n = 370,000); AID 720702;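 active means inhibition above the mean of all tested compounds plus 3 SD, set per campaign, cut at about 25% in these data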;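 further: 0% = DMSO with enzyme and 100% = buffer with substrate but no TDP2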
Target sequence (O95551 whole entry, looked up): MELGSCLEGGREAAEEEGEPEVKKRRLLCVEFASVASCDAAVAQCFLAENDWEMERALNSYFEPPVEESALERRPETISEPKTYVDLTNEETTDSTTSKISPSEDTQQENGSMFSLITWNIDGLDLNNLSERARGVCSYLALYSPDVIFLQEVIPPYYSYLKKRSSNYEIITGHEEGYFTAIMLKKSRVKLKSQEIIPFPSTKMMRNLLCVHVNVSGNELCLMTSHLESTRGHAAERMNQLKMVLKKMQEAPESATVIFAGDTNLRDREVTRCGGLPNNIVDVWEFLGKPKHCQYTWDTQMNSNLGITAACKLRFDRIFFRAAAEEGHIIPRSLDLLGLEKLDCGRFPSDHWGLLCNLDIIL
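Incubation: 2 h at 37 °C; Test system: recombinant human TDP2; Quantity: enzyme 120 nM; Read-out basis: percent inhibition; Medium: 50 mM Tris-HCl pH 7.5 with Mg2+, KCl, DTT, BSA; Repeats: single replicate; Compound: 12.8 µM single point, 1% DMSO; Signal: epi absorbance; Reagent: 5 mM T5PNP chromogenic substrate; Benchmarks: no-enzyme high, DMSO-plus-enzyme low.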
HTRA1 inhibitor: inhibitors of human serine peptidase HTRA1 | recombinant HTRA1, FP-rhodamine activity-based probe, fluorescence polarization | actives 0.5% (n = 340,000) | inhibition, % at 5.96 µM; in the data active means inhibition above about 36%;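 further: 0% = enzyme with DMSO and 100% = wells lacking enzyme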
ABHD4 inh: inhibits mouse alpha/beta hydrolase domain 4; AID 720543; actives 0.54% (n = 370,000); purified mABHD4, FP-Rh probe fluorescence polarization; inhibition, % at 8.92 µM; Q8VD66;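 active means inhibition exceeding the mean over every tested compound plus 3 SD, cut at about 30% in these data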;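 further: 0% = plate median of compound wells and 100% = S159A mutant with DMSO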
Target sequence (Q8VD66 whole entry, looked up, the tested form may be a part): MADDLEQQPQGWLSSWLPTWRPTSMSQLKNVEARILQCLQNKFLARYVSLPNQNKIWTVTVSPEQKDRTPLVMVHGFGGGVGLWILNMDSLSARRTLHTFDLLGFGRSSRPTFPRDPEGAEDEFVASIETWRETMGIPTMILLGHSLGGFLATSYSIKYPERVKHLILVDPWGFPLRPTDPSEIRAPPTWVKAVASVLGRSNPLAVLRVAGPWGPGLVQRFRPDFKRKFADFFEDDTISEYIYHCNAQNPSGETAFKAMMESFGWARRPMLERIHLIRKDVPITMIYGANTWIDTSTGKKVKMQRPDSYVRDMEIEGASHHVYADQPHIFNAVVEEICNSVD
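Assay system: mABHD4 protein; medium: HEPES pH 7.0, NaCl, Pluronic buffer; dosing: 8.92 µM, single dose; schedule: 45 min + 60 min at 25 °C; signal: FP readout, ex 525 nm / em 598 nm; read-out: normalized percent inhibition of probe labeling; repeats: single replicate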
SIAE primary: human SIAE inhibition, primary screen; SIAE FP-Rh probe binding, fluorescence polarization; AID 1053197; inhibition, % at 9.66 µM; actives 0.69% (n = 370,000); Q9HAT2;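 active means inhibition above a cutoff: mean of compounds within the control limits plus 3 SD of those, cut at about 17% in these data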;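 further: 0% = plate median of compound wells and 100% = probe without SIAE protein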
PAD4 inh: blocks human protein arginine deiminase 4. actives 0.41% (n = 330,000). AID 485272. Q9UM07. recombinant PAD4, RCA probe fluorescence polarization. inhibition, % at 6.36 µM;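 active means percent inhibition above a cutoff equal to the mean of all tested compounds plus 3 SD, cut at about 15% in these data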;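 further: 0% = PAD4 with RCA probe and DMSO and 100% = probe without PAD4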
TCR CD3 inh: blocks the human TCR-CD3 interaction. TAMRA-labeled TCR probe fluorescence, biochemical. inhibition, % at 9.4 µM. actives 0.37% (n = 360,000). AID 651800; in the data active means inhibition above about 19%;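 further: recombinant mutant TCR 2C K166C tagged with TAMRA read by polarization; 0% = receptor in buffer alone and 100% = receptor with positive control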
Active calls of the source: *; · = no result shown; ! = repeats disagree. The list is not random: actives were taken first. Their share in the collection is about 2%.

SMILES	TDP2 inh	HTRA1 inhibitor	ABHD4 inh	SIAE primary	PAD4 inh	TCR CD3 inh
CCOC(=O)Oc1ccc2c(=O)c(Oc3cccc(C)c3)coc2c1	-1.8	50.6*	1.8	-2.5	-2.4	1.5
O=C(O)c1cc(O)c2c(c1)C(=O)c1cccc(O)c1C2=O	0.0	30.6	98.5*	11.8	-3.0	11.4
O=C(Nc1ccc([N+](=O)[O-])cc1)Nc1ccc(OC(F)F)c(Cl)c1	1.3	-111.7	-29.1	-283.7	-37.4	40.3*
CCCN1CCCc2cc(CN)ccc21	65.5*	32.8	17.1	15.7	27.6*	10.8
CC(OC(=O)Cc1ccccc1[N+](=O)[O-])C(=O)NC(=O)NC1CCCCC1 (centres undefined)	16.5	57.5*	-2.1	-0.1	-2.1	3.1
CCN(C)C1CN(Cc2cn(Cc3cccc(Cl)c3)nn2)S(=O)(=O)C1 (centres undefined)	-1.3	·	3.4	1.6	·	5.5
CC(=O)Nc1nc(-c2ccc3c(c2)CC(C)N3C(=O)C2CC2)c(C)s1 (centres undefined)	-0.2	-6.9	-2.7	4.0	-2.4	4.2
CN1CCN(CC(=O)n2c3c(c4ccccc42)CCCC3)CC1	29.1*	-3.8	5.3	3.7	-0.6	-3.8
COc1cc(NC(=O)c2ccno2)cc(C(=O)Nc2cccc(C(F)(F)F)c2)c1	-6.8	-94.2	-92.6	-91.5	-8.8	2.6
O=c1c2ccccc2n(Cc2ccno2)n1[C@@H](Cc1ccccc1)Cn1cc(-c2ccc(-c3ccccc3)cc2)nn1	-10.0	·	-20.0	-15.4	·	·
CN1CCCc2cc(C=O)ccc21	3.9	2.6	0.9	1.5	3.9	1.1
CCOC(=O)Oc1ccc2c(=O)c(Oc3cc(C)cc(C)c3)coc2c1	-0.7	48.5*	-0.8	3.3	0.3	-2.7
COc1ccc(-c2cc(C(=O)Nc3cc(OC)cc(C(=O)Nc4cccc(C(F)(F)F)c4)c3)[nH]n2)cc1	3.7	-101.9	-32.2	-123.4	-4.8	68.3*!
Nc1ncnc2nc(SCc3ccc(Cl)cc3Cl)[nH]c12	7.1	-1.2	6.9	21.3*	2.1	5.0
COc1ccc(S(=O)(=O)N(C)C[C@H]2Oc3ccc(NC(=O)Nc4ccc5c(c4)OCO5)cc3CC(=O)N([C@@H](C)CO)C[C@@H]2C)cc1	-1.5	-5.5	-1.1	17.7*	-0.9	-4.9
CC(OC(=O)c1ccc(NC(=O)CC#N)cc1)C(=O)Nc1ccc(Oc2ccccc2)cc1 (centres undefined)	10.1	-77.7	-38.1	-91.5	-8.6	35.3*
Cc1cc(C)cc(Cn2c3ccc(NC(=O)NCc4ccc(F)cc4)cc3c(=O)n2C)c1	0.7	·	9.6	4.3	·	-4.8
CCN1CCN(C(=O)c2cc3sccc3n2CC(=O)c2ccccc2)CC1	3.4	4.1	5.8	67.2*	0.7	8.3
C=CCn1c(NC(=O)c2ccc(Br)o2)c(S(=O)(=O)c2ccccc2)c2nc3ccccc3nc21	23.3	-14.8	5.6	-12.9	20.2*	2.9
COc1cccc(C2NC(=O)N(CCCC(=O)O)C(C)=C2C(=O)OCc2ccccc2)c1 (centres undefined)	3.0	·	9.6	8.8	7.6	7.3
c1ccc(C2=Nc3ccccc3SC2c2nc3ccccc3[nH]2)cc1 (centres undefined)	·	·	·	·	27.9*	·
Cc1cc(C)c(S(=O)(=O)NCC(c2ccco2)N2CCc3ccccc3C2)c(C)c1 (centres undefined)	-3.2	-31.2	-6.0	-4.9	-1.5	3.8
O=[n+]1c2c(n([O-])c3cc(F)ccc31)CCCC2	-6.1	10.6	4.1	4.2	-15.6	6.3
COc1ccc(-n2c(N)c(C(=O)NCC3CCCO3)c3nc4ccccc4nc32)c(OC)c1 (centres undefined)	73.5*	-16.7	3.4	-8.1	-11.7	3.4
COc1ccc2cc1Oc1ccc(cc1)C[C@H]1c3c(cc4c(c3Oc3cc5c(cc3OC)CCN(C)[C@@H]5C2)OCO4)CCN1C	-0.2	-14.3	-7.5	19.1*	-4.4	-3.0
SMILES	TDP2 inh	HTRA1 inhibitor	ABHD4 inh	SIAE primary	PAD4 inh	TCR CD3 inh
CC(=O)Oc1cc(O)c2c(=O)c(OC(C)=O)c(-c3ccc(OC(C)=O)c(OC(C)=O)c3)oc2c1	·	49.5*	·	·	-8.9	·
Cc1ccc2cccc(NC3OC(=O)c4ccccc43)c2n1 (centres undefined)	4.7	14.5	7.0	19.1*	-5.0	9.8
Oc1ccc(C2Nc3cccc4cccc(c34)N2)c(O)c1	-4.0	41.7*	-4.8	19.5*	-4.1	2.3
COC(=O)[C@]12C=CCN1[C@H](c1ccccc1)c1c(c3ccccc3n1S(=O)(=O)c1ccc(C)cc1)C2	-0.8	·	-14.8	-29.3	·	·
COC(=O)Cc1cc(=O)n(-c2nc3ccccc3[nH]2)[nH]1	-11.1	35.6	16.6	17.0	3.8	21.9*
CCOc1ccc(-c2nc(C#N)c(NCc3ccc4c(c3)OCO4)o2)cc1	-1.0	3.6	-0.2	17.8*	3.8	4.3
CCc1ccc2c(c1)C1(NN=C(c3cccc4ccccc34)S1)C(=O)N2 (centres undefined)	5.3	54.7*	28.8	4.6	-6.9	-1.5
CN(C)c1ccc(NC(=O)c2sc(SCC(=O)Nc3nccs3)nc2N)cc1	9.4	5.0	18.4	24.4*	-7.1	4.7
CCOC(=O)c1cc(C(=O)c2ccccc2O)cn2c(=O)c3c(C)c(C)sc3nc12	·	·	·	·	0.6	·
CCN1CCN(c2cc(N3CCN(C(=O)c4ccco4)CC3)c3c4c(onc24)-c2ccccc2C3=O)CC1	·	70.1*	·	·	12.8	·
C=CCN=C1CC(C)(C)C(C(=O)OC)C(O)=C1C(=O)CCC (centres undefined)	0.7	1.7	0.7	-1.6	2.3	0.2
CC1=C(C(=O)OCc2ccccc2)C(c2ccc(C)o2)C2=C(CCCC2=O)N1 (centres undefined)	-1.0	-4.8	-3.7	33.4*	-7.1	2.7
Cn1c(=S)c2[nH]c(SCCN)nc2n(C)c1=O	3.5	2.7	38.6*	5.0	·	-5.8
CCCCCCN1C[C@@H](O)[C@H](n2cc(C3CC3)nn2)C[C@@H]1c1ccccc1	-7.4	-21.3	-6.3	-5.5	·	4.6
Oc1cccc(NC(=S)Nc2ccc(SC(F)F)cc2)c1	-1.6	5.6	-16.4	5.6	-3.2	-6.4
CN[C@H]1C[C@H]2c3cc(-c4ccc5c(c4)OCO5)ccc3CCN2C[C@H]1[C@H](C)O	2.1	·	3.7	-0.2	·	·
CCOC(=O)c1c(C)[nH]c(O)c1C=Nc1ccc(C(F)(F)F)cc1	9.0	61.9*	11.3	5.0	3.4	-4.6
Cc1nn(CCC(=O)NNC(=O)Nc2ccc(Cl)cc2)c(C)c1[N+](=O)[O-]	-0.6	·	7.2	2.4	·	·
CC1=NN(C(=O)c2ccccc2C)C(O)(c2ccc(Cl)cc2)C1 (centres undefined)	-9.7	20.7	-2.0	5.5	·	14.3
COc1ccc(C(=O)Nc2c(N)nc(SCC(=O)NCC3CCCO3)[nH]c2=O)cc1OC (centres undefined)	2.6	2.0	5.1	6.6	-2.5	-6.3
Cc1cc(N)ccc1N1CCCC1	·	81.5*	·	·	28.4*	·
COCCCNc1oc(COc2ccc(Cl)cc2Cl)nc1C#N	-2.1	2.2	-7.0	17.2*	-4.3	0.3
CC(=O)NC(C)(c1ccccc1)c1nc(-c2cccc3cccnc23)cs1 (centres undefined)	-1.3	·	-6.6	9.4	·	4.5
